From ChEMBL document CHEMBL1157057, “Iridoids and lignans from Valeriana jatamansi” (J Nat Prod, 2010)

Key:
Format in all cases: functional, cell-based
Bel-7402 = experiment: Cytotoxicity against human Bel7402 cells after 24 hrs by MTT assay
Method in brief: (§1)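 Human cancer cell lines from ATCC were seeded at 3000 cells per well and dosed 24 h after seeding across a range of concentrations. After 24 h of compound exposure, MTT was added and incubation continued another 24 h. Viability was read as absorbance at 570 nm and IC50 calculated. Paclitaxel was the positive control.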

A549 = experiment: Cytotoxicity against human A549 cells after 24 hrs by MTT assay; method in brief: as §1
HCT-8 = experiment: Cytotoxicity against human HCT8 cells after 24 hrs by MTT assay; method in brief: as §1
PC-3M = experiment: (§2) Cytotoxicity against human PC3M cells after 24 hrs by MTT assay; method in brief: as §1
[1] = as §2; details: PC-3M; method in brief: as §1

Structure (SMILES) | Activity (Bel-7402) | Activity (A549) | Activity (HCT-8) | Activity (PC-3M) | IC50 (HCT-8; HCT-8, 24 h) [µM] | IC50 [1] [µM]
C[C@@H]1COC(=O)[C@H]2[C@@H]1C[C@H](O)[C@@]2(C)O | Not toxic | Not toxic | Not toxic | Not toxic |  | 
C=C1[C@H]2O[C@@H](O)[C@H]3[C@@H]1C[C@H](O)[C@@]3(C)O2 | Not toxic | Not toxic | Not toxic | Not toxic |  | 
C=C1[C@H]2OC(=O)[C@H]3[C@@H]1C[C@H](O)[C@@]3(C)O2 | Not toxic | Not toxic | Not toxic | Not toxic |  | 
C=C(CO)[C@H]1C[C@H](O)[C@@](C)(O)[C@H]1CO | Not toxic | Not toxic | Not toxic | Not toxic |  | 
CO[C@H]1OC(=O)[C@H]2[C@@H]3C[C@H](O)[C@@]2(C)OC[C@H]13 | Not toxic | Not toxic | Not toxic | Not toxic |  | 
C=C1[C@H]2OC[C@H]3[C@@H]1C[C@H](O)[C@@]3(C)O2 | Not toxic | Not toxic | Not toxic | Not toxic |  | 
C=C1CO[C@@]2(CO)C(CO)=CC[C@H]12 | Not toxic | Not toxic | Not toxic | Not toxic |  | 
COc1cc(C[C@H]2CO[C@H](c3ccc(O)c(OC)c3)[C@H]2COC(=O)CC(C)C)ccc1O [(+)-9'-ISOVALEROXYLARICIRESINOL] | Not toxic | Not toxic |  |  | 5.3 | 8.1
CO[C@@H]1O[C@]2(C)[C@@H](O)C[C@@H]3[C@H]1COC(=O)[C@@H]32 | Not toxic | Not toxic | Not toxic | Not toxic |  | 
C[C@H]1COC(=O)[C@H]2[C@@H]1C[C@H](O)[C@@]2(C)O | Not toxic | Not toxic | Not toxic | Not toxic |  | 
C=C1COC(=O)[C@H]2[C@@H]1C[C@H](O)[C@@]2(C)O | Not toxic | Not toxic | Not toxic | Not toxic |  | 
C[C@]12O[C@@H]3OC(=O)[C@H]1[C@H](C[C@@H]2O)[C@H]3CO | Not toxic | Not toxic | Not toxic | Not toxic |  | 
C=C(C=O)[C@@]1(O)C[C@H](OC(C)=O)C(CO)=C1C=O | Not toxic | Not toxic | Not toxic | Not toxic |  | 
C=C(C=O)[C@H]1C[C@H](O)[C@@](C)(O)[C@H]1C(=O)OC | Not toxic | Not toxic | Not toxic | Not toxic |  | 
